Experimental data from ChEMBL document CHEMBL1135607, “1-Benzyl-3-(5'-hydroxymethyl-2'-furyl)indazole (YC-1) derivatives as novel inhibitors against sodium nitroprusside-induced apoptosis” (2002).

Organism: Rattus norvegicus
Assay: Effect on the survival of rat aortic smooth muscle cells
Type: functional
Design: concentration or dose not given beside the values
Procedure, shortened: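 Rat aortic smooth muscle cells in culture, pretreated 30 min with test compound at 30 μM, then vehicle or sodium nitroprusside (1 mM) added for another 24 h. Viability read by MTT assay and TUNEL.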

Compound	Cell survival
OCc1ccc(-c2nn(Cc3ccccc3)c3cc(F)ccc23)o1	83.3%
COCc1ccc(-c2nn(Cc3ccccc3)c3ccccc23)o1	93.2%
CNCc1ccc(-c2nn(Cc3ccccc3)c3ccccc23)o1	57.2%
OCc1ccc(-c2nn(Cc3ccccc3)c3ccccc23)o1	94.7%
OCc1ccc(-c2nn(-c3ccccc3)c3ccccc23)o1	93.9%
Cc1ccc(-c2nn(Cc3ccccc3)c3ccccc23)o1	31.1%
OCc1ccc(-c2nn(Cc3ccccc3)c3cc4c(cc23)OCO4)o1	75.8%
COc1ccc2c(-c3ccc(CO)o3)nn(Cc3ccccc3)c2c1	84.5%
COC(=O)c1ccc(-c2nn(Cc3ccccc3)c3ccccc23)o1	78%
SODIUM NITROPRUSSIDE	41.3%
CCN(CC)Cc1ccc(-c2nn(Cc3ccccc3)c3ccccc23)o1	39.7%
